Ten compounds from ChEMBL document CHEMBL3739330, “Phenolic group on A-ring is key for dracoflavan B as a selective noncompetitive inhibitor of α-amylase” (Bioorg Med Chem, 2015) can be followed below.

Assay [1] deals with T1, Pancreatic alpha-amylase (Sus scrofa) (UniProt P00690).
T1 sequence (whole entry): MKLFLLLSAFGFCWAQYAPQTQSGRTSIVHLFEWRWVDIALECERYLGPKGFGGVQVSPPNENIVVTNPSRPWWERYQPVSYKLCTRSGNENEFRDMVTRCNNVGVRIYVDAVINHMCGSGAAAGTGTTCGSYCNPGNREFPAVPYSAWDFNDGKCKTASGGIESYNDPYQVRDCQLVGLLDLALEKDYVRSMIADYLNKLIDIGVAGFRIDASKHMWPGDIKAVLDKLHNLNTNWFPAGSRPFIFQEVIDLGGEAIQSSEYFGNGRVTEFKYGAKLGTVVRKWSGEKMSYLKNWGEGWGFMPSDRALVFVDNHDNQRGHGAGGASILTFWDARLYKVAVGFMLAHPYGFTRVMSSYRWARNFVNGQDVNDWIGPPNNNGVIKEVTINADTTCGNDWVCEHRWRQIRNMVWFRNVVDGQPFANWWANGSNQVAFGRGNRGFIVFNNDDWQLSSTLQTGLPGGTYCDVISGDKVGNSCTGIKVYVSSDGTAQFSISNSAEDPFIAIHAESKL
As to the kind of experiment: Inhibition of porcine pancreatic alpha-amylase assessed as starch digestion up to 370 uM up to 120 mins by turbidity assay.

For assay [2], the target named is T2, Pancreatic alpha-amylase (Sus scrofa, UniProt P00690).
T2 sequence (P00690 whole entry): T1 sequence (whole entry)
As to the kind of experiment: Inhibition of porcine pancreatic alpha-amylase assessed as starch digestion up to 120 mins by turbidity assay.

For assay [3], the species on record is Rattus norvegicus. As to the kind of experiment: Inhibition of rat intestine alpha-glucosidase assessed as starch digestion by turbidity assay.
For assay [4], the species on record is Rattus norvegicus. Briefly: Inhibition of rat intestine alpha-glucosidase assessed as starch digestion up to 370 uM up to 120 mins by turbidity assay.
Another assay concerns Aspergillus oryzae. Briefly: Inhibition of Aspergillus oryzae alpha-amylase.
The target of a further assay is Alpha-amylase (Bacillus subtilis (strain 168), UniProt P00691). As to the kind of experiment: Inhibition of Bacillus subtilis alpha-amylase.
Chain of Alpha-amylase (P00691 whole entry): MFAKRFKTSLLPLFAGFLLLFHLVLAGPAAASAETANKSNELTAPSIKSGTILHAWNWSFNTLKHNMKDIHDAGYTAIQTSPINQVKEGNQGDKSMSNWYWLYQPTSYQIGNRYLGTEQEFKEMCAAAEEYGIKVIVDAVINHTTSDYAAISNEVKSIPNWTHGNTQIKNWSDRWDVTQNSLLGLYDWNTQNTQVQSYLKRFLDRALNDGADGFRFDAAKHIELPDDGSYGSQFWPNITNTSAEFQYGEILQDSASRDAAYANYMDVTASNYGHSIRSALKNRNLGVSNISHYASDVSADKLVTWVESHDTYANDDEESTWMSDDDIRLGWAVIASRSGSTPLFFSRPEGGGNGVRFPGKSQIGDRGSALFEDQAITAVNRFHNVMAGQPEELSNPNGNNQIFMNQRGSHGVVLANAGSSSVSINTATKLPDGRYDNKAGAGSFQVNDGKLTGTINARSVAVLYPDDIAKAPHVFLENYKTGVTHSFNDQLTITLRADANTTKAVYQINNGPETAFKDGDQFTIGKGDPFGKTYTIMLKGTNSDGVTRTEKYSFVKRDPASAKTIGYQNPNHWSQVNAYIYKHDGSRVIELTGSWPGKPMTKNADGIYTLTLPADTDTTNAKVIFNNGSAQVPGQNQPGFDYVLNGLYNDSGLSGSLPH
Assay [5] deals with T2, Pancreatic alpha-amylase. As to the kind of experiment: Non-competitive inhibition of porcine pancreatic alpha-amylase by Lineweaver-Burk plot analysis. An outline of the steps:
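Corn starch substrate 0.25–1 mg/mL, inhibitor at 11, 18 and 22 µM. Inhibitor (dissolved in methanol, diluted in 0.1 M sodium phosphate pH 6.9) preincubated with starch at 37 °C for 15 min. Enzyme then added and reaction stopped at 5 min with DNSA reagent. Boiled 5 min and absorbance read at 540 nm. Initial velocity taken from reducing sugar released. Mode assigned by Michaelis–Menten and Lineweaver–Burk analysis, with a buffer-only control.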

Calls of active or inactive are those of the source. No cut-off for these calls is given here.

In the case of `COc1cc2c(c3c1CC[C@@H](c1ccccc1)O3)[C@H]1c3c(cc(OC(=O)c4cc(OC(C)=O)c(OC(C)=O)c(OC(C)=O)c4)c(C)c3OC)O[C@@](c3ccccc3)(O2)[C@@H]1O`, in assay [1], the inhibition result is “inactive”.

As a reminder, the IC50 is the point on the concentration scale where inhibition reaches its midpoint. Turning to `COc1cc2c(c3c1CC[C@@H](c1ccccc1)O3)[C@H]1c3c(cc(OC(=O)c4cc(O)c(O)c(O)c4)c(C)c3OC)O[C@@](c3ccccc3)(O2)[C@@H]1O`, at Pancreatic alpha-amylase [2], the IC50 was found to be 12 µM.

As for `C[C@@H]1O[C@@H](O[C@@H]2[C@@H](O)[C@H](O)[C@H](O[C@H]3[C@H](O)[C@@H](O)C(O)O[C@@H]3CO)O[C@H]2CO)[C@@H](O)[C@H](O)[C@H]1N[C@H]1C=C(CO)[C@@H](O)[C@H](O)[C@H]1O` (some centres undefined), in the assay listed under Rattus norvegicus [3], the inhibition result was “Active”.

Regarding `COc1cc2c(c3c1CC[C@@H](c1ccccc1)O3)[C@H]1c3c(cc(OC(=O)c4ccccc4)c(C)c3OC)O[C@@](c3ccccc3)(O2)[C@@H]1O`, in assay [1], the inhibition entry is “inactive”.

For the compound `COc1cc2c(c3c1CC[C@@H](c1ccccc1)O3)[C@H]1c3c(cc(OS(=O)(=O)O)c(C)c3OC)O[C@@](c3ccccc3)(O2)[C@@H]1O`, the inhibition entry in assay [1] is “inactive”.

On to `COc1cc2c(c3c1CC[C@@H](c1ccccc1)O3)[C@H]1c3c(cc(O)c(C)c3OC)O[C@@](c3ccccc3)(O2)[C@@H]1O` (mixture of isomers), for which, in assay [1], the inhibition result is “Active”. Further, in the assay listed under Rattus norvegicus [4], the inhibition result is “inactive”.

Take `COc1cc2c(c3c1CC[C@@H](c1ccccc1)O3)[C@H]1c3c(cc(O)c(C)c3OC)O[C@@](c3ccccc3)(O2)[C@@H]1O`: on Pancreatic alpha-amylase [2], the half-inhibitory concentration (IC50) worked out at 23 µM.

For orientation: Ki means a measure of affinity in units of concentration, obtained from inhibition or displacement. Read a high Ki as lower affinity. For `COc1cc2c(c3c1CC[C@@H](c1ccccc1)O3)[C@@H]1c3c(cc(O)c(C)c3OC)O[C@](c3ccccc3)(O2)[C@H]1O`, the inhibition entry with Aspergillus oryzae is “inactive”. For the same compound, the IC50 on Alpha-amylase is 42 µM; at Pancreatic alpha-amylase [2] it was 27 µM. Further, the affinity at Pancreatic alpha-amylase [5], expressed as Ki, was 11.7 µM.

For the compound `Oc1cc(O)c2c(c1)O[C@@]1(c3ccc(O)c(O)c3)Oc3cc(O)c4c(c3[C@@H]2[C@H]1O)O[C@H](c1ccc(O)c(O)c1)[C@H](O)C4`, the inhibition result in assay [1] was “inactive”.

On to `COc1cc2c(c3c1CC[C@@H](c1ccccc1)O3)[C@H]1c3c(cc(OC(C)=O)c(C)c3OC)O[C@@](c3ccccc3)(O2)[C@@H]1O`, for which the inhibition entry in assay [1] was “inactive”.
